The record followed here is ChEMBL document CHEMBL2396655, “Design, synthesis, and biological evaluation of (E)-N-aryl-2-arylethenesulfonamide analogues as potent and orally bioavailable microtubule-targeted anticancer agents” (J Med Chem, 2013).

SMILES strings stand for the structures. In brackets after ≈: the same amount, converted by molar mass. Activity calls are given as the source filed them. The rule behind the calls is not given here.

The test system of one data set is DU-145. The experiment in a line: Cytotoxicity against human DU145 cells after 96 hrs by trypan blue exclusion assay. Particulars: for IC50: DU-145, 96 h. Type of data set: functional, cell-based. An outline of the steps: (§1)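 Cells were grown in DMEM or RPMI with 10% FBS and plated at 2.5×10⁴ cells/well in 12-well dishes. Compounds were added 24 h later at various concentrations. After 96 h, viable cells were counted by trypan blue exclusion from duplicate wells. Results are the mean of two independent experiments.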

A short description of data set [1]: Solubility of the compound in water. Type of data set: physicochemical.
Another data set concerns K562. The experiment in a line: Cytotoxicity against human K562 cells after 96 hrs by trypan blue exclusion assay. The note with it: for IC50: K562, 96 h. Type of data set: functional, cell-based. An outline of the steps: as §1
Data set [2] has as its system 2008. The experiment in a line: Growth inhibition of human 2008 cells. Type of data set: functional.
Data set [3] is described as follows: Growth inhibition of paclitaxel-resistant human 2008/17/4 cells. The data set is classed as functional. An outline of the steps:
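Cells grown in DMEM or RPMI with 10% FBS and penicillin-streptomycin, seeded at 2.5 × 10⁴ cells/mL/well; compound added 24 h later over a concentration range. After 96 h, viable cells counted by trypan blue exclusion in duplicate wells. GI₅₀ is the concentration giving 50% growth inhibition, reported as mean ± SD of two independent experiments.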

In data set [4] the test system is 2008. The experiment in a line: Resistance factor, ratio of GI50 for paclitaxel-resistant human 2008/17/4 cells to GI50 for human 2008 cells. The data set is classed as functional.
Data set [5] is described as follows: Growth inhibition of human MES-SA cells. Type of data set: functional.
Data set [6] in a line: Growth inhibition of multidrug-resistant human MES-SA/Dx5 cells. The data set is classed as functional.
Data set [7] is filed under the species Bos taurus. As to the kind of experiment: Effect on bovine brain tubulin assessed as stabilization of microtubule polymerization at 10 uM over 40 mins by spectrophotometric analysis. An outline of the steps:
(§2)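 Purified bovine brain tubulin was incubated at 37 °C with 10 μM compound, DMSO or reference agents. Polymerization was followed as rising absorbance at 340 nm over 40 min. Data are representative of three independent experiments.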

In another data set the test system is MES-SA. As to the kind of experiment: Resistance factor, ratio of GI50 for multidrug-resistant human MES-SA/Dx5 cells to GI50 for human MES-SA cells. Type of data set: functional.
For data set [8], the species on record is Bos taurus. As to the kind of experiment: Inhibition of bovine brain tubulin assessed as destabilization of microtubule polymerization at 10 uM over 40 mins by spectrophotometric analysis. An outline of the steps:
as §2

As usually defined, the IC50 is the concentration that inhibits the measured activity by half. Low readings indicate inhibition by little substance, high ones a need for much substance. The term solubility denotes how much of the substance goes into solution per volume. A high value points to much dissolved substance. As for `COc1cc(OC)c(/C=C/S(=O)(=O)Nc2ccc(OC)c(NC(C(=O)O)c3ccc(Br)cc3)c2)c(OC)c1` (stereo not given), in the data set with DU-145, the Activity result is “Dose-dependent effect” and the IC50 came to 250 nM. In data set [1], this compound yielded a solubility of 10000 µg/mL (≈ 16.5 mM). Also, in the data set with K562, the Activity entry was “Dose-dependent effect” and the IC50 turned out to be 75 nM.
With `COc1cc(OC)c(/C=C/S(=O)(=O)Nc2ccc(OC)c(NC(C(=O)O)c3ccc(Cl)cc3)c2)c(OC)c1` (stereo not given), in the data set on DU-145, the Activity entry is “Dose-dependent effect” and the 50% inhibitory concentration (IC50) turned out to be 75 nM. The solubility in [1] turned out to be 10000 µg/mL (≈ 17.8 mM). In the data set with K562, the Activity result is “Dose-dependent effect” and half-maximal inhibition (IC50) required 15 nM.
Turning to `COc1cc(OC)c(/C=C/S(=O)(=O)Nc2ccc(OC)c(NC(C(=O)O)c3ccccc3)c2)c(OC)c1` (stereo not given), in the data set on DU-145, the Activity result is “Dose-dependent effect” and the IC50 came out at 75 nM. The compound further showed a solubility in [1] of 10000 µg/mL (≈ 18.9 mM). Further, in the data set on K562, the Activity result was “Dose-dependent effect” and half-maximal inhibition (IC50) was put at 300 nM.
As for `COc1cc(OC)c(/C=C/S(=O)(=O)Nc2ccc(OC)c(NC(C(=O)O)c3ccc(F)cc3)c2)c(OC)c1` (stereo not given), in the data set on DU-145, the Activity result was “Dose-dependent effect” and the IC50 worked out at 75 nM. Further, in data set [1], the solubility is 10000 µg/mL (≈ 18.3 mM). In the data set on K562, the Activity entry is “Dose-dependent effect” and the IC50 is 20 nM.
In general, GI50 refers to the concentration giving 50% growth inhibition. A low value points to greater sensitivity of the cells. As to `CC(=O)O[C@H]1C(=O)[C@@]2(C)[C@H]([C@H](OC(=O)c3ccccc3)[C@]3(O)C[C@H](OC(=O)[C@H](O)[C@@H](NC(=O)c4ccccc4)c4ccccc4)C(C)=C1C3(C)C)[C@]1(OC(C)=O)CO[C@@H]1C[C@@H]2O` [PACLITAXEL], the GI50 amounted to 3 nM in the data set on 2008 [2], 2000 nM in data set [3], 4 nM in data set [5] and 750 nM in data set [6]. The RatioGI50 came to 600 in the data set on 2008 [4] and 190 with MES-SA. The result in the data set filed under Bos taurus [7] was Active.
On to `COC(=O)Nc1nc2cc(C(=O)c3cccs3)ccc2[nH]1`, for which the inhibition entry in the data set listed under Bos taurus [8] is “Active”.
In the case of `O=S(=O)(/C=C/c1ccccc1)Nc1ccc(Cl)cc1`, the Activity entry with DU-145 and with K562 was “Dose-dependent effect” in each case. Moreover, the IC50 with DU-145 and in the data set on K562 was 20000 nM each time.
Regarding `COc1ccc(NS(=O)(=O)/C=C/c2cc(OC)c(OC)c(OC)c2)cc1N`, in the data set with DU-145, the Activity result is “Dose-dependent effect” and the IC50 stood at 35000 nM. Also, in the data set with K562, the Activity result was “Dose-dependent effect” and it took 15000 nM to reach half-maximal inhibition (IC50).
Consider `COc1ccc(NS(=O)(=O)/C=C/c2cc(OC)c(OC)c(OC)c2)cc1`, for which, in the data set with DU-145, the Activity result was “Dose-dependent effect” and inhibition was half-maximal at 35000 nM (IC50). In the data set with K562, the Activity result was “Dose-dependent effect” and the midpoint of inhibition, the IC50, lay at 35000 nM.
